Consider eight molecules from ChEMBL document CHEMBL3232763, “Synthesis of 6-cinnamoyl-2H-benzo[b][1,4]oxazin-3(4H)-ones and their effects on A549 lung cancer cell growth” (Eur J Med Chem, 2014).

The source made the active and inactive calls. The rule behind the calls is not given here.

In general, IC50 refers to the concentration that inhibits the measured activity by half.

Assay [1] concerns A549. Nature of the assay: Induction of autophagy in human A549 cells assessed as effect on LC3-2 protein expression at 5 uM after 48 hrs by Western blot analysis. Format: functional, cell-based. The essentials:
(§1)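 Cells treated 48 h at 5 µM, washed with ice-cold PBS, lysed, protein quantified by Bradford; SDS electrophoresis, PVDF transfer, blocking in 5% milk/PBST; probed overnight at 4 °C with rabbit anti-human LC3b and GAPDH antibodies, HRP secondaries, film detection; LC3-II band density normalised to loading control.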

The subject of assay [2] is A549. Nature of the assay: Cell cycle arrest in human A549 cells assessed as accumulation at S phase at 5 uM after 48 hrs by propidium iodide staining-based flow cytometric analysis (reference value: 39.68%). Format: functional. A general note: In flow cytometry, cells or beads pass a laser one at a time.
Assay [3] has as its system A549. The assay is described as follows: Induction of apoptosis in human A549 cells assessed as increase in apoptotic bodies formation at 5 uM measured at 48 hrs by Hoechst 33258 staining-based fluorescence microscopic analysis. Format: functional, cell-based. The procedure, abridged:
(§2)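 After 48 h with 5 µM compound or 0.1% DMSO, A549 cells in 24-well plates stained with 10 µg/ml Hoechst 33258 for 30 min at 37 °C, washed twice with PBS, and nuclei examined by fluorescence microscopy for chromatin condensation and apoptotic bodies.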

In assay [4] the test system is A549. Nature of the assay: Induction of autophagy in human A549 cells assessed as increase in acidic vesicles accumulation at 5 uM after 48 hrs by acridine orange staining-based fluorescence microscopic analysis. Format: functional, cell-based. The procedure, abridged: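 A549 cells treated 48 h at 5 µM, then stained with acridine orange (5 µg/ml) for 1 min at room temperature, washed twice with PBS, and acidic vesicles viewed by fluorescence microscopy (200×).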

In assay [5] the test system is A549. The assay is described as follows: Cell cycle arrest in human A549 cells assessed as accumulation at G1 phase at 5 uM after 48 hrs by propidium iodide staining-based flow cytometric analysis (reference value: 50.70%). Format: functional.
For assay [6], the system named is A549. The assay is described as follows: Induction of necrosis in human A549 cells at 10 uM after 48 hrs by LDH release assay. Format: functional, cell-based. The essentials:
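LDH level measured in A549 cells after 48 h with 10 µM compound or untreated control, using a commercial kit per manufacturer's instructions; mean ± SE, n = 3.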
(In general: Release of lactate dehydrogenase indicates damage to the cell membrane.)

Assay [7] has as its system A549. Nature of the assay: Cytotoxicity against human A549 cells assessed as change in cell morphology at 5 uM after 48 hrs by phase contrast microscopic analysis. Format: functional, cell-based. The procedure, abridged: (§3)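 A549 cells (RPMI-1640, 10% bovine calf serum, 37 °C, 5% CO2) treated with compound at 5 µM or 0.1% DMSO control for 24 h or 48 h; morphology and cell density inspected by phase contrast microscopy.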

Assay [8] deals with A549. The assay is described as follows: Induction of apoptosis in human A549 cells assessed as chromatin condensation at 5 uM measured at 48 hrs by Hoechst 33258 staining-based fluorescence microscopic analysis. Format: functional, cell-based. The essentials: as §2
Assay [9] has as its system A549. Nature of the assay: Cytotoxicity against human A549 cells assessed as growth inhibition measured at 48 hrs by SRB assay. Format: functional, cell-based. Conditions: for IC50: A549, 48 h. The essentials: (§4)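 Sulforhodamine B assay: A549 cells seeded in 96-well plates, exposed 48 h to 1, 5 or 10 µM or 0.1% DMSO; survival expressed relative to DMSO-treated cells; triplicate assays, mean ± SE (n = 3); IC50 at 48 h derived.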
In general terms: The SRB assay estimates cell density from bound dye.

For assay [10], the system named is A549. The assay is described as follows: Cytotoxicity against human A549 cells assessed as decrease in cell density at 5 uM after 24 to 48 hrs by phase contrast microscopic analysis. Format: functional, cell-based. The procedure, abridged:
as §3

The test system of assay [11] is A549. Nature of the assay: Cell cycle arrest in human A549 cells assessed as accumulation at G2 phase at 5 uM after 48 hrs by propidium iodide staining-based flow cytometric analysis (reference value: 9.63%). Format: functional.
In assay [12] the test system is A549. The assay is described as follows: Induction of autophagy in human A549 cells assessed as upregulation of LC3-2 protein expression at 5 uM after 48 hrs by Western blot analysis. Format: functional, cell-based. The procedure, abridged: as §1
For assay [13], the system named is A549. The assay is described as follows: Cytotoxicity against human A549 cells assessed as inhibition of cell viability at 10 uM after 48 hrs by SRB assay relative to control. Format: functional. The essentials: as §4

As for `O=C1COc2ccc(C(=O)/C=C/c3ccc4c(c3)OCO4)cc2N1`, the outcome in assay [1], in [3], in assay [4], in assay [6], in [7] and in assay [8] was inactive. Besides, the results for the Activity in assay [2], in [5] and in assay [11] were 26.3%, 63.37% and 10.33%, respectively. For the same molecule, in [9], the “growth inhibition (GI)” value was “Dose-dependent effect”. Besides, the IC50 in assay [9] worked out at 16.3 µM. Besides, the result in assay [10] was Active.

Regarding `O=C1COc2ccc(C(=O)/C=C/c3ccccc3)cc2N1`, the results for the Activity in [2], in assay [5] and in [11] were 32.08%, 55.27% and 12.66%, respectively. Moreover, the result in [3], in [4], in assay [6], in assay [12], in assay [7] and in [8] was inactive. Besides, the “growth inhibition (GI)” value in [9] is “Dose-dependent effect”. For the same molecule, in assay [9], the IC50 was 5.46 µM. For the same molecule, the outcome in assay [10] was Active.

Take `O=C1COc2ccc(C(=O)/C=C/c3ccc(OCc4ccccc4)cc3)cc2N1`: in assay [7], the outcome was inactive.

Regarding `O=C1COc2ccc(C(=O)/C=C/c3ccc(Cl)cc3)cc2N1`, in [7], the outcome was inactive.

With `O=c1[nH]cc(F)c(=O)[nH]1` [FLUOROURACIL], the IC50 in assay [9] worked out at 0.98 µM.

For `O=C1COc2ccc(C(=O)/C=C/c3ccc4ccccc4c3)cc2N1`, in assay [7], the outcome was inactive.

In the case of `COc1ccc(/C=C/C(=O)c2ccc3c(c2)NC(=O)CO3)c(OC)c1`, the Activity in assay [2] turned out to be 30.59%; in [5] it was 57.92%; in assay [11], 11.5%. The outcome in assay [3], in assay [6], in assay [7] and in [8] was inactive. Moreover, the result in assay [4], in assay [12] and in assay [10] was Active. Further, in assay [9], the “growth inhibition (GI)” value was “Dose-dependent effect”. For the same molecule, in [9], the IC50 turned out to be 6.49 µM.

On to `COc1cc(/C=C/C(=O)c2ccc3c(c2)NC(=O)CO3)cc(OC)c1`, for which the Activity stood at 9.25% in assay [2], 75.46% in assay [5], 15.29% in [11] and 24% in assay [13]. In addition, the outcome in assay [3], in assay [6], in assay [7] and in assay [8] was inactive. Also, the outcome in assay [4], in assay [12] and in assay [10] was Active. Further, the “growth inhibition (GI)” value in [9] is “Dose-dependent effect”. In addition, in assay [9], the IC50 was determined as 3.29 µM.
